Source: ChEMBL document CHEMBL1153793, “New pyridone, thioxopyridine, pyrazolopyridine and pyridine derivatives that modulate inflammatory mediators in stimulated RAW 264.7 murine macrophage” (Eur J Med Chem, 2009)
pIC50: −log10 of the molar value. Activity calls are given as the source filed them. No cut-off for these calls is given here.

Experiments:
[1] = tested on: RAW264.7; test: Cytotoxicity against mouse RAW264.7 cells assessed as cell viability after 24 hrs by MTT assay; format: cell-based; conditions: RAW264.7, 24 h, in the assay text read “MTT assay” for “ultra gel clot assay”
Outline: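 RAW 264.7 macrophages (5×10^4 cells/well) exposed 24 h at 37 °C to a range of compound concentrations, then read by MTT reduction to formazan, solubilised in acidic isopropanol. Viability expressed as mean % of untreated cells (n = 4); 1000 U/ml M-CSF as positive control. IC50 derived.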

[2] = tested on: RAW264.7; test: Effect on inflammatory mediators in LPS-stimulated mouse RAW264.7 cells assessed as nitrite accumulation at 20 uM after 24 hrs by Griess assay; format: functional
Outline: (§1)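 Cells in phenol red-free RPMI-1640 with 10% FBS treated 24 h with 20 µM compound, with or without LPS (1 µg/ml). Supernatant mixed 1:1 with Griess reagent for 10 min, A550 read against a sodium nitrite standard curve, then normalised to BCA protein.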

[3] = tested on: RAW264.7; test: Effect on inflammatory mediators in mouse RAW264.7 cells assessed as nitrite accumulation at 20 uM after 24 hrs by Griess assay; format: functional; outline: as §1
[4] = tested on: RAW264.7; test: Effect on inflammatory mediators in LPS-stimulated mouse RAW264.7 cells assessed as TNF-alpha accumulation at 20 uM after 24 hrs by ELISA; format: functional
Outline: (§2)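 RAW 264.7 given 20 µM compound for 24 h, alone or together with LPS at 1 µg/ml. TNF-α and PGE2 in harvested supernatants quantified with commercial ELISA kits per manufacturer; four repeats, means reported.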

[5] = tested on: RAW264.7; test: Effect on inflammatory mediators in mouse RAW264.7 cells assessed as TNF-alpha accumulation at 20 uM after 24 hrs by ELISA; format: functional; outline: as §2
[6] = tested on: RAW264.7; test: Effect on inflammatory mediators in LPS-stimulated mouse RAW264.7 cells assessed as PGE2 accumulation at 20 uM after 24 hrs by ELISA; format: functional; outline: as §2
[7] = tested on: RAW264.7; test: Effect on inflammatory mediators in mouse RAW264.7 cells assessed as PGE2 accumulation at 20 uM after 24 hrs by ELISA; format: functional; outline: as §2
[8] = tested on: RAW264.7; test: Effect on inflammatory mediators in LPS-stimulated mouse RAW264.7 cells assessed as COX-2 accumulation at 20 uM after 24 hrs by dot immunoblotting; format: functional
Outline: (§3)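 Cells treated 24 h with 20 µM compound, with or without LPS (1 µg/ml). 20 µg soluble lysate protein dot-blotted onto nitrocellulose and probed with rabbit anti-mouse COX-2 or 5-LO, HRP anti-rabbit secondary and OPD colour. Intensity normalised to β-actin dots; four repeats.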

[9] = tested on: RAW264.7; test: Effect on inflammatory mediators in mouse RAW264.7 cells assessed as COX-2 accumulation at 20 uM after 24 hrs by dot immunoblotting; format: functional; outline: as §3
[10] = tested on: RAW264.7; test: Effect on inflammatory mediators in LPS-stimulated mouse RAW264.7 cells assessed as 5-LO accumulation at 20 uM after 24 hrs by dot immunoblotting; format: functional; outline: as §3
[11] = tested on: RAW264.7; test: Effect on inflammatory mediators in mouse RAW264.7 cells assessed as 5-LO accumulation at 20 uM after 24 hrs by dot immunoblotting; format: functional; outline: as §3
[12] = Hydroxyl radical scavenging activity assessed as trolox equivalents at 1 uM by ORAC assay; format: functional
Outline: (§4)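 β-Phycoerythrin fluorescence decay followed kinetically for 2 h at 37 °C with 1 µM compound, against peroxyl and hydroxyl radicals. One ORAC unit = net protection given by 1.0 µM Trolox.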

[13] = Peroxyl radical scavenging activity assessed as trolox equivalents at 1 uM by ORAC assay; outline: as §4
[14] = Antioxidant activity assessed as superoxide radical scavenging activity; format: functional
Outline: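 Non-cellular assay; superoxide generated by oxidation of 50 µM hypoxanthine with 12 mU xanthine oxidase. Scavenging followed as the rate of nitroblue tetrazolium reduction to formazan. SC50 taken from dose-dependent curves of serial dilutions; superoxide dismutase as standard inhibitor.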

[15] = tested on: RAW264.7; test: Effect on mouse RAW264.7 cell function assessed as FITC-LPS binding to macrophage after 15 mins by fluorimetry; format: functional, cell-based
Outline: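 5×10^5 RAW 264.7 cells pre-incubated 15 min at 37 °C with compound in RPMI-1640 plus 10% FBS as the CD14/LBP source. FITC-LPS (200 ng/ml) then added for 1 h. After PBS wash, fluorescence read at ex 485/em 530 nm and median fluorescence intensity reported.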

[16] = tested on: RAW264.7; test: Induction of phagocytosis in mouse RAW264.7 cells assessed as phagocytic activity against FITC-zymosan after 1 hr by fluorimetry; format: functional, cell-based
Outline: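 Cells at 1×10^5/well in phenol red-free RPMI-1640 rested 24 h, then given compound for 1 h. FITC-zymosan added for a further 1 h; cells washed three times and lysed with Triton X-100. Fluorescence read at 485/530 nm and expressed relative to untreated cells (100%).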

SMILES: COc1ccc(-c2cc(-c3ccc4c(c3)CCCC4)nc(OCC(=O)NN)c2C#N)cc1OC
- pIC50 [1]: 5.51
- Activity [2]: 78.54 nmol
- Activity [3]: 1.34 nmol
- Activity [4]: 4924.22 pg
- Activity [5]: 124.68 pg
- Activity [6]: 3111.94 pg
- Activity [7]: 25.6 pg
- Activity [8]: 71.3%
- Activity [9]: 10.2%
- Activity [10]: 83.2%
- Activity [11]: 13.8%
- Activity [12]: 5.84
- Activity [13]: 5.12
- SC50 [14]: 8.67 µg/mL

SMILES: COc1ccc(-c2cc(-c3ccc4c(c3)CCCC4)nc(OCC(=O)NCc3ccccc3)c2C#N)cc1OC
- Activity [15]: inactive
- Activity [16]: inactive
- Activity [2]: 155.25 nmol
- Activity [3]: 26.65 nmol
- Activity [4]: 854.16 pg
- Activity [5]: 116.8 pg
- Activity [6]: 2018.96 pg
- Activity [7]: 53.1 pg
- Activity [8]: 73.3%
- Activity [9]: 23.7%
- Activity [10]: 77.4%
- Activity [11]: 18.9%
- Activity [12]: 2.31
- Activity [13]: 3.56
- SC50 [14]: 19.9 µg/mL

SMILES: COc1ccc(-c2cc(-c3ccc4c(c3)CCCC4)nc(Cl)c2C#N)cc1OC
- pIC50 [1]: < 4.30
- Activity [15]: inactive
- Activity [16]: inactive
- Activity [2]: 766.85 nmol
- Activity [3]: 512.35 nmol
- Activity [4]: 5716.66 pg
- Activity [5]: 810.75 pg
- Activity [6]: 3325.87 pg
- Activity [7]: 38.33 pg
- Activity [8]: 88.7%
- Activity [9]: 36.6%
- Activity [10]: 84.5%
- Activity [11]: 25.3%
- Activity [12]: 0.35
- Activity [13]: 0.61
- SC50 [14]: 87.9 µg/mL

SMILES: COc1ccc(-c2cc(-c3ccc4c(c3)CCCC4)nc3[nH]nc(N)c23)cc1OC
- pIC50 [1]: < 4.30
- Activity [2]: 145.67 nmol
- Activity [3]: 10.53 nmol
- Activity [4]: 4185.85 pg
- Activity [5]: 94.88 pg
- Activity [6]: 3415.23 pg
- Activity [7]: 28.6 pg
- Activity [8]: 63.7%
- Activity [9]: 15.7%
- Activity [10]: 81.8%
- Activity [11]: 24%
- Activity [12]: 5.85
- Activity [13]: 1.92
- SC50 [14]: > 100 µg/mL

SMILES: N#Cc1c(-c2c[nH]c3ccccc23)cc(-c2ccc3c(c2)CCCC3)[nH]c1=O
- pIC50 [1]: < 4.00
- Activity [16]: Active
- Activity [2]: 505.75 nmol
- Activity [3]: 16.25 nmol
- Activity [4]: 5100.15 pg
- Activity [5]: 88.44 pg
- Activity [6]: 3210.3 pg
- Activity [7]: 32.63 pg
- Activity [8]: 82.4%
- Activity [9]: 16.3%
- Activity [10]: 82.3%
- Activity [11]: 23.5%
- Activity [12]: 0.21
- Activity [13]: 0.35
- SC50 [14]: 78.5 µg/mL

SMILES: COc1ccc(-c2cc(-c3ccc4c(c3)CCCC4)[nH]c(=O)c2C#N)cc1OC
- pIC50 [1]: < 4.00
- Activity [2]: 355.78 nmol
- Activity [3]: 14.8 nmol
- Activity [4]: 3860.25 pg
- Activity [5]: 69.56 pg
- Activity [6]: 3120.45 pg
- Activity [7]: 30.35 pg
- Activity [8]: 76.3%
- Activity [9]: 14.6%
- Activity [10]: 92.1%
- Activity [11]: 15.8%
- Activity [12]: 0.54
- Activity [13]: 0.41
- SC50 [14]: > 100 µg/mL

SMILES: CC(C)c1ccc(-c2cc(-c3ccc4c(c3)CCCC4)[nH]c(=S)c2C#N)cc1
- pIC50 [1]: < 4.00
- Activity [15]: Active
- Activity [16]: Active
- Activity [2]: 25.58 nmol
- Activity [3]: 12.66 nmol
- Activity [4]: 1458.16 pg
- Activity [5]: 101.5 pg
- Activity [6]: 1843.42 pg
- Activity [7]: 41.84 pg
- Activity [8]: 36.7%
- Activity [9]: 18.2%
- Activity [10]: 31.6%
- Activity [11]: 14.2%
- Activity [12]: 5.41
- Activity [13]: 4.32
- SC50 [14]: 10.2 µg/mL

SMILES: CC(C)c1ccc(-c2cc(-c3ccc4c(c3)CCCC4)nc(NCc3ccccc3)c2C#N)cc1
- pIC50 [1]: < 4.30
- Activity [15]: inactive
- Activity [2]: 922.5 nmol
- Activity [3]: 614.63 nmol
- Activity [4]: 6325.08 pg
- Activity [5]: 1890.16 pg
- Activity [6]: 3222.55 pg
- Activity [7]: 48.3 pg
- Activity [8]: 97.3%
- Activity [9]: 53.2%
- Activity [10]: 88.7%
- Activity [11]: 29.8%
- Activity [12]: 1.01
- Activity [13]: 1.34
- SC50 [14]: 77.6 µg/mL

SMILES: CC(C)c1ccc(-c2cc(-c3ccc4c(c3)CCCC4)nc3[nH]nc(N)c23)cc1
- pIC50 [1]: < 4.30
- Activity [15]: Active
- Activity [16]: Active
- Activity [2]: 62.42 nmol
- Activity [3]: 5.62 nmol
- Activity [4]: 1925.78 pg
- Activity [5]: 105.6 pg
- Activity [6]: 2974.23 pg
- Activity [7]: 32.21 pg
- Activity [12]: 2.28
- Activity [13]: 2.45
- SC50 [14]: 21.9 µg/mL

SMILES: N#Cc1c(-c2c[nH]c3ccccc23)cc(-c2ccc3c(c2)CCCC3)[nH]c1=S
- pIC50 [1]: < 4.00
- Activity [2]: 480.05 nmol
- Activity [3]: 15.5 nmol
- Activity [4]: 4925.35 pg
- Activity [5]: 75.4 pg
- Activity [6]: 3005.3 pg
- Activity [7]: 49.82 pg
- Activity [8]: 59.8%
- Activity [9]: 28.1%
- Activity [10]: 69.4%
- Activity [11]: 23.8%
- Activity [12]: 4.2
- Activity [13]: 6.13
- SC50 [14]: 4.22 µg/mL
